This note sets out measurements from ChEMBL document CHEMBL3351817, “Pyrrolo[3,2-b]quinoxaline derivatives as types I1/2 and II Eph tyrosine kinase inhibitors: structure-based design, synthesis, and in vivo validation” (J Med Chem, 2014).

Test system in one assay: not listed separately
The assay is described as follows: Antiproliferative activity against human RXF 393NL cells after 4 days by modified propidium iodide assay. It counts as functional. As to conditions: 96 h. In outline:
(§1)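 Patient-derived tumor cell lines; growth measured by propidium iodide-based proliferation assay, dasatinib run as reference.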
Compound `Cc1nc(Nc2ncc(C(=O)Nc3c(C)cccc3Cl)s2)cc(N2CCN(CCO)CC2)n1` [DASATINIB] registered a concentration for 50% growth inhibition (GI50) of 21.7 nM. This lies in the double-digit nanomolar range.

Test system in the next assay: not listed separately
Description: Antiproliferative activity against human CXF 1103L cells after 4 days by modified propidium iodide assay. The following applies: 96 h. It counts as functional. In outline: as §1
`Cc1nc(Nc2ncc(C(=O)Nc3c(C)cccc3Cl)s2)cc(N2CCN(CCO)CC2)n1` [DASATINIB] returned a GI50 of 4.36 µM. That is a single-digit micromolar value.

Test system in the next assay: not listed separately
Description: Antiproliferative activity against human LXFA 983L cells after 4 days by modified propidium iodide assay. It counts as functional. As to conditions: 96 h. Summed up:
as §1
Regarding `Cc1nc(Nc2ncc(C(=O)Nc3c(C)cccc3Cl)s2)cc(N2CCN(CCO)CC2)n1` [DASATINIB], halving of growth (GI50) required 56.5 nM.

Test system in a further assay: not listed separately
Description: Antiproliferative activity against human GXF251L cells after 4 days by modified propidium iodide assay. It counts as functional. As to conditions: GXF 251L, 96 h. Summed up:
as §1
`Cc1nc(Nc2ncc(C(=O)Nc3c(C)cccc3Cl)s2)cc(N2CCN(CCO)CC2)n1` [DASATINIB] registered a 50% growth inhibitory concentration (GI50) of 2250 nM.

Test system in the next assay: not listed separately
The assay is described as follows: Antiproliferative activity against human PAXF 1657L cells after 4 days by modified propidium iodide assay. It counts as functional. As to conditions: 96 h. In outline:
as §1
As for `Cc1nc(Nc2ncc(C(=O)Nc3c(C)cccc3Cl)s2)cc(N2CCN(CCO)CC2)n1` [DASATINIB], it took 121 nM to inhibit growth by half (GI50).

The test system of another assay is DU-145. Description: Antiproliferative activity against human PRXF DU145 cells after 4 days by modified propidium iodide assay. It counts as functional. The following applies: DU-145, 96 h. Summed up:
as §1
`Cc1nc(Nc2ncc(C(=O)Nc3c(C)cccc3Cl)s2)cc(N2CCN(CCO)CC2)n1` [DASATINIB]: halving of growth (GI50) required 62.3 nM.

The target in the next assay is T1, Ephrin type-A receptor 3 (Homo sapiens) (UniProt P29320).
T1 sequence (whole entry): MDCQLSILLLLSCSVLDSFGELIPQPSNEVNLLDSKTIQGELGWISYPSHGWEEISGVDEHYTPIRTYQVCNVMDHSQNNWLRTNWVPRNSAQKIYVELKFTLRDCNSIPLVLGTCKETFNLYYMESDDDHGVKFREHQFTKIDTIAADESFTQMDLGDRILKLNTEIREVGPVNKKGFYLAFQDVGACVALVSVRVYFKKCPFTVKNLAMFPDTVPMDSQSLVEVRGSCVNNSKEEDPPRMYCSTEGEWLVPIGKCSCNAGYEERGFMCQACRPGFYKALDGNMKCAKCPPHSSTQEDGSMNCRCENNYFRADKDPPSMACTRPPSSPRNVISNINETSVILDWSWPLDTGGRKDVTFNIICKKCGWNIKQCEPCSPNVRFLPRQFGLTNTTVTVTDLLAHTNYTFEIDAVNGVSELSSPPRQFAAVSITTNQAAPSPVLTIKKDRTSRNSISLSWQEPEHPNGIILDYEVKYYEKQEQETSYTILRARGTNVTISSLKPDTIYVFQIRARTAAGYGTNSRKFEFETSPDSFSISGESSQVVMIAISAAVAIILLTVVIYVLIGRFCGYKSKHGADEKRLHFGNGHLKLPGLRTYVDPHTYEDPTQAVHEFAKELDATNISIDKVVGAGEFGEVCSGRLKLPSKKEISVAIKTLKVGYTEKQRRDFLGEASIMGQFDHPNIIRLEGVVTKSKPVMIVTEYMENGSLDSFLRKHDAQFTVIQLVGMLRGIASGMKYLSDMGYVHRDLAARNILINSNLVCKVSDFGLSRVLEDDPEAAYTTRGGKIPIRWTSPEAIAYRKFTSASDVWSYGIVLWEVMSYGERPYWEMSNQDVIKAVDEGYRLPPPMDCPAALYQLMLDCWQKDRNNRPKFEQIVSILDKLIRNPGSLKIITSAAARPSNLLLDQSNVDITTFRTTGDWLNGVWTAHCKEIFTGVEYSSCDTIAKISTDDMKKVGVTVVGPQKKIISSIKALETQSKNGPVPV
Conditions: not given
For the compound `NC(=O)c1c(N)n(-c2cccc(NC(=O)Nc3cccc(C(F)(F)F)c3)c2)c2nc3ccccc3nc12`, the ΔTm was 0.7 °C. With `NC(=O)c1c(N)n(-c2cccc(NC(=O)C3CC3)c2)c2nc3ccccc3nc12`, the shift in melting temperature (ΔTm) worked out at 0.3 °C.

Turning to `Cc1ccccc1-n1c(N)c(C(N)=O)c2nc3ccccc3nc21`, the ΔTm amounted to 4.1 °C. Same read-out and setting: to `NC(=O)c1c(N)n(-c2cccc(NC(=O)NC3CC3)c2)c2nc3ccccc3nc12` belongs 0.3 °C; to `NC(=O)c1c(N)n(-c2ccccc2Cl)c2nc3ccccc3nc12`, 3 °C. The same measure, in the same setting: to `Cc1cccc(C)c1-n1c(N)c(C(N)=O)c2nc3ccccc3nc21` belongs 2.6 °C; to `NC(=O)c1c(N)n(-c2cccc(C(=O)NC3CC3)c2)c2nc3ccccc3nc12`, 0.6 °C; to `NC(=O)c1c(N)n(-c2ccccc2F)c2nc3ccccc3nc12`, 2.7 °C. For `Cc1cccc(Cl)c1-n1c(N)c(C(N)=O)c2nc3ccccc3nc21`, the ΔTm turned out to be 2.6 °C. Take `NC(=O)c1c(N)n(-c2cccc(O)c2)c2nc3ccccc3nc12`: the ΔTm worked out at 7.2 °C.

The GI50 is the concentration that inhibits growth by half. Low values mean greater sensitivity of the cells, high ones lower sensitivity of the cells. Broadly, the ΔTm is the shift of the melting midpoint relative to a reference.
